Results as given in ChEMBL document CHEMBL4414574, “Structure-Based Discovery and Development of a Series of Potent and Selective Bromodomain and Extra-Terminal Protein Inhibitors” (J Med Chem, 2019).
Activity calls are given as the source filed them. The calls are words filed in the database; no cut-off is given here.

Assays:
[1] = biological target: T1, Bromodomain-containing protein 4 (Homo sapiens, UniProt O60885); assay: Inhibition of BRD4 bromodomain 1 (unknown origin)
Procedure, shortened: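 BRD4 BD1 (His6-tagged, E. coli BL21(DE3)-expressed, Ni-NTA purified) at 10 nM with 5 nM FITC-labelled (+)-JQ1 tracer; 50 mM HEPES pH 7.4, 150 mM NaCl, 0.5 mM CHAPS, DMSO 2‰ final; graded inhibitor; 4 h dark equilibration at room temperature; fluorescence anisotropy read (ex 485/em 530 nm). IC50 from two independent experiments in duplicate, mean ± SEM.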

[2] = Tmax in ICR mouse at 10 mg/kg, po administered via gavage measured after 0.25 to 24 hrs by UPLC/MS analysis; format: ADME, organism-based; conditions: in vivo
Procedure, shortened: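 Male ICR mice dosed orally (3, 10 or 100 mg/kg, per line) in 1% DMSO/0.5% HPMC vehicle; plasma drug levels measured.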

[3] = biological target: Cytochrome P450 3A4 (Homo sapiens, UniProt P08684); assay: Time-dependent inhibition of CYP3A4 in human liver microsomes at 10 uM using midazolam or testosterone as substrate preincubated up to 30 mins followed by NADPH generating system addition and measured after 10 mins; format: ADME
Procedure, shortened: (§1)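 Human liver microsomes 0.2 mg/mL, 100 mM phosphate pH 7.4, 10 μM test compound, preincubated 0, 5, 10 and 30 min at 37 °C; then NADPH plus probe cocktail (5 μM midazolam, 50 μM testosterone, 5 μM dextromethorphan, 10 μM diclofenac, 50 μM phenacetin, 50 μM S-(+)-mephenytoin) added; 10 min reaction; kobs in units of 10^-4/min.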

[4] = biological target: CYP2C19 (Homo sapiens, UniProt P33261); assay: Reversible inhibition of CYP2C19 in human liver microsomes at 10 uM using mephenytoin as substrate preincubated for 5 mins followed by NADPH generating system addition and measured after 20 mins relative to control; format: ADME; conditions: probe mephenytoin
Procedure, shortened: (§2)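 Human liver microsomes 0.2 mg/mL, 100 mM phosphate pH 7.4, 10 μM test compound, probe cocktail (10 μM midazolam, 100 μM testosterone, 10 μM dextromethorphan, 20 μM diclofenac, 100 μM phenacetin, 100 μM mephenytoin); organic solvent <1%; 5 min preincubation at 37 °C, started with NADPH-generating system, 20 min reaction; metabolite formation expressed relative to PBS control.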

[5] = Half life in ICR mouse at 10 mg/kg, po administered via gavage measured after 0.25 to 24 hrs by UPLC/MS analysis; format: ADME, organism-based; conditions: in vivo
Procedure, shortened: (§3)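 Male ICR mice dosed orally in 1% DMSO/0.5% HPMC vehicle; plasma or brain drug levels used to derive Tmax, Cmax, AUC0-t, AUC0-inf and T1/2.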

[6] = biological target: T2, Cytochrome P450 1A2 (Homo sapiens, UniProt P05177); assay: Time-dependent inhibition of CYP1A2 in human liver microsomes at 10 uM using phenacetin as substrate preincubated up to 30 mins followed by NADPH generating system addition and measured after 10 mins; format: ADME; procedure, shortened: as §1
T2 sequence (P05177 whole entry): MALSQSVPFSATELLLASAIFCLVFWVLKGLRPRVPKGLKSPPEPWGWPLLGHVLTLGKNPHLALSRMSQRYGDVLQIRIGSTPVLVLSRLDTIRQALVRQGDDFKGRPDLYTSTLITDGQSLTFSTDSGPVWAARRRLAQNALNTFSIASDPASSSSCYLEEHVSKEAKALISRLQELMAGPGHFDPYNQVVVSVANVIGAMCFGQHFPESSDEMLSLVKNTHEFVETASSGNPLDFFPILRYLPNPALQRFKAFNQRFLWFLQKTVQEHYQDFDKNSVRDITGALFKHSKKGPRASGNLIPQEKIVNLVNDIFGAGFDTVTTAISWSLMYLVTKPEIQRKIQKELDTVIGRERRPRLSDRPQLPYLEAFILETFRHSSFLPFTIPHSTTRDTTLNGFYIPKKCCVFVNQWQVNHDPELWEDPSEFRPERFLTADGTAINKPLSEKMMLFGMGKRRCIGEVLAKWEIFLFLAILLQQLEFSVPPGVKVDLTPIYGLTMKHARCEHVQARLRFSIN

[7] = Half life in human liver microsomes at 1 uM preincubated for 5 mins followed by NADPH addition and measured after 5 to 30 mins by LC/MS/MS analysis; format: ADME, Microsome
[8] = Intrinsic clearance in human liver microsomes at 1 uM preincubated for 5 mins followed by NADPH addition and measured after 5 to 30 mins by LC/MS/MS analysis; format: ADME, Microsome; conditions: read-out: CLH
Procedure, shortened: (§4)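 Liver microsomes (0.5 mg/mL) preincubated 5 min at 37 °C with 1 μM compound in 0.1 M phosphate buffer pH 7.4 containing 1 mM EDTA and 5 mM MgCl2; started with 1 mM NADPH; sampled at 0, 5, 10 and 30 min; quenched with cold acetonitrile; parent remaining quantified by LC/MS/MS.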

[9] = biological target: Histone acetyltransferase p300 (Homo sapiens) (UniProt Q09472); assay: Inhibition of EP300 (unknown origin) at 1 uM
Procedure, shortened: (§5)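 Bromodomain binding panel (32 bromodomains) screened at 1 μM; primary binding read-out reported as percent of control, lower values meaning stronger binding.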

[10] = Intrinsic clearance in mouse liver microsomes at 1 uM preincubated for 5 mins followed by NADPH addition and measured after 5 to 30 mins by LC/MS/MS analysis; format: ADME, Microsome; conditions: read-out: CLH; procedure, shortened: as §4
[11] = AUC (0 to t) in ICR mouse at 10 mg/kg, po administered via gavage measured after 0.25 to 24 hrs by UPLC/MS analysis; format: ADME, organism-based; set-up: time 0.25-24 hr, dose 10 mg/kg, route oral; conditions: in vivo
Procedure, shortened: (§6)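 Male ICR mice were dosed orally in 1% DMSO/0.5% HPMC vehicle. Plasma (and brain, where stated) concentrations gave Tmax, Cmax, T1/2, AUC0-t and AUC0-inf.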

[12] = Cmax in ICR mouse at 10 mg/kg, po administered via gavage measured after 0.25 to 24 hrs by UPLC/MS analysis; format: ADME, organism-based; set-up: dose 10 mg/kg, route oral; conditions: in vivo; procedure, shortened: as §3
[13] = biological target: T1, Bromodomain-containing protein 4; assay: Displacement of 5-FITC labelled (+)-JQ1 from His6-tagged human BRD4 bromodomain 1 expressed in Escherichia coli BL21(DE3) )-codon plus-RIL cells incubated for 4 hrs in dark condition by fluorescence anisotropy binding assay
[14] = biological target: CYP2D6 (Homo sapiens, UniProt P10635); assay: Reversible inhibition of CYP2D6 in human liver microsomes at 10 uM using dextromethorphan as substrate preincubated for 5 mins followed by NADPH generating system addition and measured after 20 mins relative to control; format: ADME; conditions: probe dextromethorphan; procedure, shortened: as §2
[15] = biological target: Bromodomain-containing protein 2 (Homo sapiens) (UniProt P25440); assay: Inhibition of BRD2 bromodomain 1 (unknown origin)
[16] = biological target: CYP2C9 (Homo sapiens, UniProt P11712); assay: Reversible inhibition of CYP2C9 in human liver microsomes at 10 uM using diclofenac as substrate preincubated for 5 mins followed by NADPH generating system addition and measured after 20 mins relative to control; format: ADME; conditions: probe diclofenac; procedure, shortened: as §2
[17] = biological target: Cytochrome P450 2C19 (Homo sapiens, UniProt P33261); assay: Time-dependent inhibition of CYP2C19 in human liver microsomes at 10 uM using mephenytoin as substrate preincubated up to 30 mins followed by NADPH generating system addition and measured after 10 mins; format: ADME; procedure, shortened: as §1
[18] = biological target: T1, Bromodomain-containing protein 4; assay: Inhibition of BRD4 bromodomain 2 (unknown origin)
[19] = AUC (0 to infinity) in ICR mouse at 10 mg/kg, po administered via gavage measured after 0.25 to 24 hrs by UPLC/MS analysis; format: ADME, organism-based; set-up: dose 10 mg/kg, route oral, time infinity; conditions: in vivo; procedure, shortened: as §6
[20] = Half life in mouse liver microsomes at 1 uM preincubated for 5 mins followed by NADPH addition and measured after 5 to 30 mins by LC/MS/MS analysis; format: ADME, Microsome; conditions: mouse liver microsomes
[21] = biological target: Cytochrome P450 2C9 (Homo sapiens, UniProt P11712); assay: Time-dependent inhibition of CYP2C9 in human liver microsomes at 10 uM using diclofenac as substrate preincubated up to 30 mins followed by NADPH generating system addition and measured after 10 mins; format: ADME; procedure, shortened: as §1
[22] = biological target: Cytochrome P450 2D6 (Homo sapiens, UniProt P10635); assay: Time-dependent inhibition of CYP2D6 in human liver microsomes at 10 uM using dextromethorphan as substrate preincubated up to 30 mins followed by NADPH generating system addition and measured after 10 mins; format: ADME; procedure, shortened: as §1
[23] = biological target: CYP3A4 (Homo sapiens, UniProt P08684); assay: Reversible inhibition of CYP3A4 in human liver microsomes at 10 uM using midazolam or testosterone as substrate preincubated for 5 mins followed by NADPH addition and measured after 20 mins relative to control; format: ADME; conditions: probe midazolam or testosterone; procedure, shortened: as §2
[24] = test system: MM1.S; assay: Antiproliferative activity against human MM1S cells after 72 hrs by CCK8 or SRB assay; format: functional, cell-based
Procedure, shortened: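 IC50 against MM.1S cell proliferation was taken as the mean of three independent experiments, each run in triplicate, reported with SEM.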

[25] = biological target: Bromodomain-containing protein 2 (Homo sapiens) (UniProt P25440); assay: Inhibition of BRD2 bromodomain 2 (unknown origin); procedure, shortened: as §5
[26] = test system: MV4-11; assay: Induction of apoptosis in human MV4-11 cells assessed as increase in cleaved caspase-9 level after 24 hrs by Western blot analysis; format: functional, cell-based
Procedure, shortened: (§7)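 MV4-11 cells exposed to test agent at the indicated doses for 24 h. Lysates immunoblotted for full-length and cleaved caspase-3, -7, -8 and -9, with GAPDH as the loading reference.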

[27] = test system: MV4-11; assay: Antiproliferative activity against human MV4-11 cells after 72 hrs by CCK8 or SRB assay; format: functional, cell-based
[28] = test system: MV4-11; assay: Induction of apoptosis in human MV4-11 cells assessed as reduction in c-IAP2 level after 24 hrs by Western blot analysis; format: functional, cell-based
[29] = test system: MV4-11; assay: Induction of apoptosis in human MV4-11 cells assessed as reduction in c-IAP1 level after 24 hrs by Western blot analysis; format: functional, cell-based
[30] = test system: RKO; assay: Induction of cell cycle arrest in human RKO cells assessed as increase in accumulation at G1 phase at 100 nM after 24 hrs by propidium iodide staining based flow cytometric analysis; format: functional
[31] = test system: MV4-11; assay: Induction of apoptosis in human MV4-11 cells assessed as reduction in XIAP level after 24 hrs by Western blot analysis; format: functional, cell-based
[32] = test system: MV4-11; assay: Induction of apoptosis in human MV4-11 cells assessed as increase in cleaved caspase-8 level after 24 hrs by Western blot analysis; format: functional, cell-based; procedure, shortened: as §7
[33] = species: Homo sapiens; assay: Antiproliferative activity against human TY82 cells after 72 hrs by CCK8 or SRB assay; format: functional, cell-based
[34] = test system: MV4-11; assay: Antitumor activity against human MV4-11 cells xenografted in Balb/c nude mouse assessed as tumor growth inhibition at 50 mg/kg, po administered once daily and measured twice a week by caliper method relative to control; format: functional; conditions: MV4-11, po, read-out: TGI
[35] = test system: MV4-11; assay: Induction of apoptosis in human MV4-11 cells after 24 hrs by Annexin V staining based assay; format: functional, cell-based
[36] = test system: MV4-11; assay: Antitumor activity against human MV4-11 cells xenografted in Balb/c nude mouse assessed as tumor growth inhibition at 100 mg/kg, po administered once daily and measured twice a week by caliper method relative to control; format: functional; conditions: MV4-11, po, read-out: TGI

Chain of Bromodomain-containing protein 2 (Homo sapiens) (P25440 whole entry, looked up): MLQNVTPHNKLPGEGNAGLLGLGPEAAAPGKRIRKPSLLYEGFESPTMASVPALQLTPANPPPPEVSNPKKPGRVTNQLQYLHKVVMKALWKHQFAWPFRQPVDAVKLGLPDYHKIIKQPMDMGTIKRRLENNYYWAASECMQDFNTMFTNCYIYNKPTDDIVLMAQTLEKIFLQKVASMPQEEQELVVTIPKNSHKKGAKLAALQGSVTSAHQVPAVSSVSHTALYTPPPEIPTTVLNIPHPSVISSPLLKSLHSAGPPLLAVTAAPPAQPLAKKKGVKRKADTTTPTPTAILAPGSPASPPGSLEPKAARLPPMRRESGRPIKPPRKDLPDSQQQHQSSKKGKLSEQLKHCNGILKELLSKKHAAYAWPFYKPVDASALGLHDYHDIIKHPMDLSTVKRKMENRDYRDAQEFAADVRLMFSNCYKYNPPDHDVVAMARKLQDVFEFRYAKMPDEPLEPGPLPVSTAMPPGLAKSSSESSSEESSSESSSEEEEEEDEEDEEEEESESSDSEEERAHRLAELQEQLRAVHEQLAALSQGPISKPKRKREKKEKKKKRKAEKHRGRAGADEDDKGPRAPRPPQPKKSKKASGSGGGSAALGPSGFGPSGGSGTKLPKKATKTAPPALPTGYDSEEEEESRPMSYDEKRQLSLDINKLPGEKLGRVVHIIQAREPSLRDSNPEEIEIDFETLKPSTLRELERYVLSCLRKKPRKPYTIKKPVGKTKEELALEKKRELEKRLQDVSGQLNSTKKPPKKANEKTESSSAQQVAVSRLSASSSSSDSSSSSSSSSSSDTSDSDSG
Chain of CYP2C19 (P33261 whole entry): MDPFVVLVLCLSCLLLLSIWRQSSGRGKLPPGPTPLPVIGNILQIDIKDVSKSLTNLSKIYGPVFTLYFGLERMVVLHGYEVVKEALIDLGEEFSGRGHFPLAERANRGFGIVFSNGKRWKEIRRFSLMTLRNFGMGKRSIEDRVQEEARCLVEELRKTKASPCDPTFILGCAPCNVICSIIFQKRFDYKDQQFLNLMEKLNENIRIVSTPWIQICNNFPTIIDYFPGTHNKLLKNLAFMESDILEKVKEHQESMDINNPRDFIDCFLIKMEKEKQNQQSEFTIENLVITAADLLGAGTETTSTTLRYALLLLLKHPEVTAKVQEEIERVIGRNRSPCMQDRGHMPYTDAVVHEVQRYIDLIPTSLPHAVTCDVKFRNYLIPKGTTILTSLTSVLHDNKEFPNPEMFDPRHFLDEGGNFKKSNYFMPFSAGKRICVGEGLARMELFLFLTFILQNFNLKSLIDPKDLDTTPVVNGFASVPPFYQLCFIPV
Chain of Cytochrome P450 2C19 (P33261 whole entry): as above
Chain of Histone acetyltransferase p300 (Homo sapiens) (Q09472 whole entry): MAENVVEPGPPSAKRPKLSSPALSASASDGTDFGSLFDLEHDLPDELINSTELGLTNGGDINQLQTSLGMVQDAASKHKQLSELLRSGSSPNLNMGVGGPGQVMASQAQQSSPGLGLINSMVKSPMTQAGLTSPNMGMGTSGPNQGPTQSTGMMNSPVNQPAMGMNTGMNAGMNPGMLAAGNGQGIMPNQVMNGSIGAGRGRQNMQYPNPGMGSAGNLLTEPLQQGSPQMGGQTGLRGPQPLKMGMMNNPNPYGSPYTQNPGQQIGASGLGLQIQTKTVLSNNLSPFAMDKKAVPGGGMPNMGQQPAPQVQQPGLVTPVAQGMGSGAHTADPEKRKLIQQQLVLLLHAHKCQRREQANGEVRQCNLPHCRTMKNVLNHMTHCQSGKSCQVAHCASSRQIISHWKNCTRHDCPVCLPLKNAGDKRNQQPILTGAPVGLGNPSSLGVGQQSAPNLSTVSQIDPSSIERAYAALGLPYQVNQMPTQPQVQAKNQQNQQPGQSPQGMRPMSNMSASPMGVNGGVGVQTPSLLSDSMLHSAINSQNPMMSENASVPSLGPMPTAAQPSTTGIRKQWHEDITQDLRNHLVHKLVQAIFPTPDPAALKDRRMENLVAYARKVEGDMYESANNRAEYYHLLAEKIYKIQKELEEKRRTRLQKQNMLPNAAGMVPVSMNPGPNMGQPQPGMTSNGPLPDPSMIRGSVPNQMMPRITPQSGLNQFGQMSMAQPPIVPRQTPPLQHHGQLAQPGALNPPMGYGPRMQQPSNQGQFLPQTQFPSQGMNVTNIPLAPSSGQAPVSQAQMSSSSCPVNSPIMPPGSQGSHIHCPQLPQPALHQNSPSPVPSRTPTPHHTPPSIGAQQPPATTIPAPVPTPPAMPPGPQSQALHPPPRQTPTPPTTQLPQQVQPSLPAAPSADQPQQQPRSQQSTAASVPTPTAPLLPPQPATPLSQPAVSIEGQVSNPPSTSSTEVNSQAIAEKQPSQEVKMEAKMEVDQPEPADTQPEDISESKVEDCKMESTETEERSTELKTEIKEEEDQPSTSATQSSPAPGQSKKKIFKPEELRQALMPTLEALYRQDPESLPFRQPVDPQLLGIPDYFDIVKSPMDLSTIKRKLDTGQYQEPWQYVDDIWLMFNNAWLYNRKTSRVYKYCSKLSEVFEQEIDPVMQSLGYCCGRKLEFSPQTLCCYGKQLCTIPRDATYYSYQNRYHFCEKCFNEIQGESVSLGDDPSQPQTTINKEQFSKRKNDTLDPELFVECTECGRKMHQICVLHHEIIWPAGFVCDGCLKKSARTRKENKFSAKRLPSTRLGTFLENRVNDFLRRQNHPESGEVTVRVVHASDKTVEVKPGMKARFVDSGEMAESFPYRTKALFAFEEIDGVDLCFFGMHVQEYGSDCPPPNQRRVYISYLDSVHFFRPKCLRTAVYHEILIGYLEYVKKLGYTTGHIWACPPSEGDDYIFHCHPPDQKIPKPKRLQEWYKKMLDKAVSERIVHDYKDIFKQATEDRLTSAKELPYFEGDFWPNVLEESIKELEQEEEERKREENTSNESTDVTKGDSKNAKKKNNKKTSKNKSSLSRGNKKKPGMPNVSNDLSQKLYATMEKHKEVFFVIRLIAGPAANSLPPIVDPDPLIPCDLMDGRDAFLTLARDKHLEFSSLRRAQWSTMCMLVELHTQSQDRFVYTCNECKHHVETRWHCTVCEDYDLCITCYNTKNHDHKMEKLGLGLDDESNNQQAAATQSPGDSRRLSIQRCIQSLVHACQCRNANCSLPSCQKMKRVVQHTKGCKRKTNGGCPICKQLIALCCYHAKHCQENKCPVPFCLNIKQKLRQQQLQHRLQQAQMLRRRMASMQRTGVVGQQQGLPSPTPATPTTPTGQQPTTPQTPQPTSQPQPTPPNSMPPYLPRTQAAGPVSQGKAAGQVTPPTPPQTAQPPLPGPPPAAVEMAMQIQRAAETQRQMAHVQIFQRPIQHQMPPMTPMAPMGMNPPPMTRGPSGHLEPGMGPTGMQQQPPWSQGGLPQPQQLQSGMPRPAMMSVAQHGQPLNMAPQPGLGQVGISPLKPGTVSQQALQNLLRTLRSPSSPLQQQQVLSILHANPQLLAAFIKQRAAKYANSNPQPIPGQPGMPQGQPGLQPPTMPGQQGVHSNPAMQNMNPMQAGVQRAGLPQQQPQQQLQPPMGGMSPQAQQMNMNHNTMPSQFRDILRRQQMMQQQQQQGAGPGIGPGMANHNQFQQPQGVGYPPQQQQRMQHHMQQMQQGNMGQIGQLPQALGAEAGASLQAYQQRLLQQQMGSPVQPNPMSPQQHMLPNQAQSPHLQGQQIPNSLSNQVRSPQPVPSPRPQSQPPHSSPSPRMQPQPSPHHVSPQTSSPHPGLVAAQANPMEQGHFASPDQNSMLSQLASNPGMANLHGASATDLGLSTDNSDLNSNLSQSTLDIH
Chain of Cytochrome P450 3A4 (P08684 whole entry): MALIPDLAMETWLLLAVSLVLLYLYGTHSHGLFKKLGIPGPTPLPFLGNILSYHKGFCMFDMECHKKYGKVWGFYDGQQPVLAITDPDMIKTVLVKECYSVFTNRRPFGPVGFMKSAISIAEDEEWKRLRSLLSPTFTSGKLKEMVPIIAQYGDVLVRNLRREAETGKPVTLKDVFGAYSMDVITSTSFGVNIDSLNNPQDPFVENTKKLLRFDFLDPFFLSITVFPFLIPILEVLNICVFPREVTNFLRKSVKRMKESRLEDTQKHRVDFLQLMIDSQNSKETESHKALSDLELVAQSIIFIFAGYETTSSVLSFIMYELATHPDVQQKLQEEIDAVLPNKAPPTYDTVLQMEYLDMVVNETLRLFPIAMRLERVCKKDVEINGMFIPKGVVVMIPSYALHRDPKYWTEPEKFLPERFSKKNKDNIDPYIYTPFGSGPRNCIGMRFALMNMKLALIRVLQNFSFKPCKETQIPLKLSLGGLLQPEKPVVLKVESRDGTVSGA
Chain of CYP3A4 (P08684 whole entry): as above

Compound: Cc1ccc(-n2nc(C(=O)N3CCN(C)CC3)nc2-c2ccc3c(c2)N(C2CCCC2)[C@H](C)C(=O)N3C)cc1
- inhibition [1]: Active
- Tmax [2]: 18 min
- TDI [3]: 55 ×10⁻⁴ /min
- inhibition at 20 min, 10 µM [4]: 19%
- half-life [5]: 36 min
- TDI [6]: 51 ×10⁻⁴ /min
- half-life at 1 µM [7]: 23 min
- microsomal CLint at 1 µM [8]: 61 µL/min/mg
- inhibition [9]: inactive
- microsomal CLint at 1 µM [10]: 34 µL/min/mg
- AUC(0-t) [11]: 58100 ng·h/mL
- Cmax [12]: 42900 ng/mL
- IC50 [13]: 5.4 nM
- inhibition at 20 min, 10 µM [14]: 3%
- inhibition activity call (active/inactive) [15]: Active
- inhibition at 20 min, 10 µM [16]: 30%
- TDI [17]: 141 ×10⁻⁴ /min
- inhibition [18]: Active
- AUC(0-inf) [19]: 58100 ng·h/mL
- half-life at 1 µM [20]: 41 min
- TDI [21]: 74 ×10⁻⁴ /min
- TDI [22]: Not Active
- inhibition at 20 min, 10 µM [23]: 31%
- IC50 [24]: 26.1 nM
- inhibition [25]: Active

Compound: Cc1sc2c(c1C)C(c1ccc(Cl)cc1)=N[C@@H](CC(=O)Nc1ccc(O)cc1)c1nnc(C)n1-2 [BIRABRESIB]
- Activity [26]: Dose-dependent effect
- Activity [27]: Active
- Activity [28]: Dose-dependent effect
- Activity [29]: Dose-dependent effect
- Activity [30]: Active
- Activity [31]: Dose-dependent effect
- Activity [32]: Dose-dependent effect
- Activity [33]: Active
- inhibition in vivo at 50 mg/kg [34]: 71.5%
- IC50 [24]: 6.3 nM
- Activity [35]: Active
- inhibition in vivo at 100 mg/kg [36]: 87.5%
